The record followed here is ChEMBL document CHEMBL3813686, “Biologically Active Acetylenic Amino Alcohol and N-Hydroxylated 1,2,3,4-Tetrahydro-β-carboline Constituents of the New Zealand Ascidian Pseudodistoma opacum” (J Nat Prod, 2016).

What is called MIC is the lowest concentration found to suppress growth. A high value points to a less susceptible organism. The term IC50 denotes the concentration at which inhibition is half-maximal. Broadly, the MBC is the lowest tested concentration that kills the bacteria rather than only halting them.

Experiment [1] has as its system Staphylococcus aureus. Description: Antibacterial activity against Staphylococcus aureus XEN36 incubated overnight by microbroth-dilution method. Format: functional. The essentials: (§1)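 Mueller Hinton broth cultures were grown overnight at 37 °C with shaking at 200 rpm. Inoculum was adjusted to approximately 5 × 10^5 cfu/mL final, confirmed by retrospective plating. Compounds were dissolved in DMSO and tested in doubling dilutions, with untreated and DMSO controls. Plates were incubated overnight at 37 °C. Each concentration was run in triplicate on three separate occasions.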
For orientation: Dilution methods test growth across graded concentrations, often in twofold steps.

Experiment [2] relates to Mycobacterium tuberculosis. Description: Antibacterial activity against Mycobacterium tuberculosis BSG001 incubated overnight by microbroth-dilution method. Format: functional. The essentials: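 M. tuberculosis H37Rv carrying a bacterial luciferase vector, grown 2 weeks at 37 °C (100 rpm) in Middlebrook 7H9 with ADC and glycerol. Assay medium was 7H9 without Tween or kanamycin. Compounds in DMSO were tested in doubling dilutions from 64 to 1 μg/mL, with untreated and DMSO controls, incubated overnight at 37 °C. Triplicate wells per concentration; three separate experiments.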

The subject of another experiment is Plasmodium falciparum. Description: Antiplasmodial activity against chloroquine-resistant Plasmodium falciparum FcB1/Columbia infected in erythrocytes assessed as inhibition of parasite growth after 48 hrs by 3H-hypoxanthine incorporation assay. Format: functional, organism-based.
Experiment [3] relates to Staphylococcus aureus. Description: Bactericidal activity against Staphylococcus aureus XEN36 incubated overnight by microbroth-dilution method. In kind it is functional. A digest of the protocol: (§2)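 Broth from the MIC wells (standard microbroth dilution, ~5 × 10^5 cfu/mL in Mueller Hinton broth) was transferred into fresh medium and incubated overnight at 37 °C, then scored for growth. Cell dilutions were also plated. MBC was taken as a reduction of at least 3 logs from the initial inoculum.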

Experiment [4] has as its system Escherichia coli. Description: Antibacterial activity against Escherichia coli ATCC 25922 incubated overnight by microbroth-dilution method. Format: functional. A digest of the protocol:
as §1

For experiment [5], the system named is Escherichia coli. Description: Bactericidal activity against Escherichia coli ATCC 25922 incubated overnight by microbroth-dilution method. Format: functional. A digest of the protocol:
as §2

Experiment [6] relates to Mycobacterium tuberculosis. Description: Bactericidal activity against Mycobacterium tuberculosis BSG001 incubated overnight by microbroth-dilution method. Format: functional. A digest of the protocol: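 Broth microdilution on luciferase-tagged M. tuberculosis H37Rv in 7H9 medium without Tween or kanamycin, using DMSO-dissolved compounds at 64–1 μg/mL (doubling) and incubating overnight at 37 °C. 5 μL from the MIC wells went into 195 μL fresh medium and was incubated overnight at 37 °C. Dilutions were also plated. MBC was taken as at least a 3-log drop from the initial inoculum.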

Experiment [7] concerns Escherichia coli. Description: Antibacterial activity against Escherichia coli after 24 hrs by broth macrodilution method. In kind it is functional.
The subject of experiment [8] is Mycobacterium tuberculosis. Description: Antibacterial activity against Mycobacterium tuberculosis H37Ra after 7 days by resazurin dye based fluorescence assay. As to conditions: 168 h. In kind it is functional. For orientation: Alamar Blue is a resazurin reagent that responds to reducing activity.
Experiment [9] relates to Escherichia coli. Description: Antibacterial activity against Escherichia coli ATCC 25922 after 16 hrs by resazurin dye based fluorescence assay. Format: functional. To be noted: ATCC 25922, 16 h.
The subject of experiment [10] is Staphylococcus aureus. Description: Antibacterial activity against Staphylococcus aureus ATCC 25923 after 16 hrs by resazurin dye based fluorescence assay. In kind it is functional. To be noted: ATCC 25923, 16 h.

Structures are written as SMILES. ≈ marks a conversion by molar mass, not a printed value. Calls of active or inactive are those of the source. No cut-off for these calls is given here.

`N=C(N)NCCCCC1NCCc2c1n(O)c1cc(Br)ccc21` (configuration not stated): the MIC in the experiment with Staphylococcus aureus [1] stood at 53 µM; in experiment [2] it was 106 µM; with Escherichia coli [4], 106 µM. For the same molecule, the IC50 in the experiment on Plasmodium falciparum was 3.8 µM. Besides, the MBC against Staphylococcus aureus [3] worked out at 53 µM; against Escherichia coli [5] it was 106 µM; in experiment [6] it was 106 µM.
In the case of `C=CCCCCCC/C=C\C[C@H](O)[C@H](C)N`, the lowest concentration to inhibit growth in the experiment on Escherichia coli [7] (MIC) was 196 µM (≈ 44.2 µg/mL).
On to `CO[C@H]1/C=C/O[C@@]2(C)Oc3c(C)c(O)c4c(O)c(c(/C=N/N5CCN(C)CC5)c(O)c4c3C2=O)NC(=O)/C(C)=C\C=C\[C@H](C)[C@H](O)[C@@H](C)[C@@H](O)[C@@H](C)[C@H](OC(C)=O)[C@@H]1C` [RIFAMPIN], for which the results for the MIC (with Staphylococcus aureus [1]; in [2]; against Escherichia coli [4]) were 0.004 µg/mL, 0.161 µg/mL and 8 µg/mL, respectively. In addition, the figures for the minimum bactericidal concentration (MBC) (with Staphylococcus aureus [3]; in the experiment on Escherichia coli [5]; in experiment [6]) were 0.008 µg/mL, 8 µg/mL and 0.161 µg/mL, respectively.
On to `C=CCCC#CC#CCCCCCCC[C@H](O)CN`, for which the values for the MIC (against Staphylococcus aureus [1]; in experiment [2]; with Escherichia coli [4]) were 85 µM, 85 µM and 170 µM, respectively. Besides, the figures for the MBC (against Staphylococcus aureus [3]; against Escherichia coli [5]; in experiment [6]) were 32 µg/mL, > 128 µg/mL and 64 µg/mL, respectively.
On to `C=CCCC#CC#CCCCCCCC[C@@H](CNC(=O)c1ccccc1)OC(=O)c1ccccc1`, for which the result (in the experiment with Staphylococcus aureus [1]; in experiment [2]; in the experiment on Escherichia coli [4]) was inactive.
In turn, `CCCCC/C=C\C/C=C\CC/C=C/C[C@H](O)[C@H](C)N` came in with an MIC against Escherichia coli [7] of 360 µM (≈ 101 µg/mL).
Consider `CCCCCCCCCCC[C@H](O)[C@H](C)N`, for which the MIC (in experiment [8]; with Escherichia coli [9]; in the experiment on Staphylococcus aureus [10]) was 33 µM (≈ 7.57 µg/mL) throughout.
